# E-selectin induc: induces E-selectin expression in human endothelial cells; HUVEC E-selectin immunofluorescence imaging; normalized: neutral wells 0, TNF-alpha wells 100; activation, % at 7.58 µM; 0.37% of 260,000 active; AID 686992;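 active = mean E-selectin-positive cell signal at least 10% of the positive control, reached in at least 60% of replicates, without over 20% cell loss; inconclusive = no rule given, readout overlaps actives, possibly toxicity-flagged; inactive = the rest, including those meeting only one limit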
#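 assay system = HUVEC, human umbilical vein endothelial cells | input = 3,000 HUVEC seeded per well | medium = EGM-2 growth medium on 0.1% gelatin-coated wells | dosing = one compound dose added by pin transfer | signal = immunofluorescence imaging | read-out basis = % PE-positive cells | control set = TNF-alpha, DMSO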
# DENV2 CPE: protects cells from dengue virus 2 cytopathic effect | DENV2-infected cells, cytopathic effect rescue, plate reader | CPE inhibition, % at 9.99 µM | 1.7% of 350,000 active | AID 651640; in the data active = CPE inhibition above about 20%, passing the limit was not always enough; inconclusive = no clear call, values can overlap the other calls; tested in BHK-21 cells;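 note: 0% = median of neutral control wells and 100% = median of positive control wells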
# FGF22 binding: shifts melting point of recombinant human FGF22; 1.5% of 340,000 active; recombinant FGF22 thermal shift, SYPRO orange fluorescence; percent of sucrose octasulfate shift, DMSO zero; activity (Tm shift, normalised), % at 9.99 µM; Q9HCT0;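 active = mean Tm shift, scaled 0 neutral to 100 positive control, at about 1.3% or above, every replicate too, limit read from the data; inconclusive = no clear call, values can overlap the other calls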
# Target sequence (Q9HCT0 whole entry, looked up): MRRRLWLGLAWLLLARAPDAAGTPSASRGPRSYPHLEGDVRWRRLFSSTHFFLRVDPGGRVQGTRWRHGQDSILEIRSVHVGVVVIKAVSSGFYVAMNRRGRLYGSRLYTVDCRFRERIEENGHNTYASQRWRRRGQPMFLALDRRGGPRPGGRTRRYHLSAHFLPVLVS
# ERAP1 inh: blocks human ERAP1 aminopeptidase activity; recombinant ERAP1, Leu-AMC fluorescence, 60 min; inhibition, % at 10.7 µM; 0.15% of 340,000 active; AID 652197;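 active = mean replicate inhibition of at least 30%, or all replicates individually reaching that 30% level; inactive = mean below 30% and not every replicate reaching it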;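 note: 0% = neutral control wells and 100% = L-leucinethiol positive control wells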
# F508del corr: CFTR F508del correction in bronchial cells. 0.36% of 350,000 active. activity (quench increase), % at 7.58 µM. CFBE cells, YFP halide quenching; stimulated with forskolin plus potentiator P3; % fluorescence drop versus neutral controls;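 active = mean added fluorescence quench of at least 8% versus neutral control, with both replicates also reaching 8%; inconclusive = only one of the mean or replicate conditions met; inactive = mean below 8% and not both replicates reaching 8%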;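 note: cells transiently co-express mutant CFTR-F508del with the halide-sensitive YFP; corrector assay measuring rescue of mutant channel to the surface after 24 h compound exposure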
# * marks the source's active call; other numbers are inactive results; ? = inconclusive; nt = no result given. The list is not random: actives were taken first. Their share in the collection is about 3.7%.
SMILES,E-selectin induc,DENV2 CPE,FGF22 binding,ERAP1 inh,F508del corr
CNC[C@@H]1Oc2cc(C#Cc3ccc(OC)cc3)ccc2S(=O)(=O)N([C@H](C)CO)C[C@H]1C,2,-8,0,1,-3
COc1ccc2cc(CN(CC3CCCO3)C(=S)NCc3ccco3)c(=O)[nH]c2c1 (stereo not drawn),nt,-5,43*,3,-1
COc1ccccc1NC(=O)N1CCCCN2[C@H](CO)[C@@H](c3ccc(C#CC4CC4)cc3)[C@@H]2C1,nt,-10,nt,1,-2
CO[C@H]1CN(C)C(=O)c2cc(NC(C)=O)ccc2OC[C@H](C)N(Cc2nccs2)C[C@@H]1C,0,32*,-1,3,1
C[C@H](CO)N1C[C@H](C)[C@@H](CN(C)S(=O)(=O)c2cn(C)cn2)Oc2ccc(NC(=O)c3ccncc3)cc2CC1=O,11,1,0,0,2
O=C(COc1ccc(S(=O)(=O)Nc2ccc(Cl)cc2)cc1)N1CCOCC1,-1,-3,0,1,-2
COc1ccccc1N1CCN(C(=O)c2cc(S(=O)(=O)N3CCCCC3)ccc2C)CC1,0,34*,0,3,-2
CCN1CCN(c2ccc(S(=O)(=O)N3CCCCC3)cc2NC(=O)c2ccc(C)c(C)c2)CC1,nt,38*,0,0,-2
COc1ccccc1CN1[C@H](CO)[C@H]2c3ccccc3N(C(=O)c3ccc(F)cc3)C[C@H]21,-1,-6,0,1,-4
O=C(C1CCCCC1)N1CC2(C1)[C@@H](c1ccccc1)[C@@H](CO)N2CC1CCCC1,0,69*,nt,4,0
COc1ccc(COC(=O)C2=C(C)NC(=O)NC2c2ccc(F)cc2)cc1 (stereo not drawn),nt,61*,0,6,-1
COc1ccc([C@H]2CC(=O)C=C(c3ccc4cc[nH]c4c3)C2)cc1,0,66*,0,nt,1
C[C@@H]1CN([C@H](C)CO)C(=O)CCCn2nncc2CO[C@@H]1CN(C)Cc1ccc2c(c1)OCCO2,0,nt,nt,nt,4
O=C(O)c1cc2nc(-c3ccccc3)cc(-c3ccccc3)n2n1,nt,-3,0,-10,-2
C[C@H]1CN([C@@H](C)CO)S(=O)(=O)c2ccc(-c3cccnc3)cc2O[C@@H]1CN(C)C(=O)CN(C)C,0,?,0,-1,2
CN(C)C(=O)c1ccc(-c2ccc([C@H]3[C@H](C#N)N(C(=O)C4CCC4)[C@H]3CO)cc2)cc1,0,-5,0,-2,-6
C[C@@H]1CCCCO[C@H](CN(C)C(=O)Nc2cccc3ccccc23)[C@@H](C)CN([C@H](C)CO)C(=O)c2cc(NC(=O)Nc3cccc4ccccc34)ccc2O1,0,5,1.6*,-2,1
C=CC1c2cc(OC)c(OC)cc2CC(C)N1Cc1ccc(OC)cc1 (stereo not drawn),nt,-9,1,0,18*
C[C@H](CO)N1C[C@H](C)[C@H](CN(C)S(C)(=O)=O)Oc2ccc(NC(=O)C3CCCCC3)cc2C1=O,41*,-5,-1,3,-2
Cc1cc2cc(CNC(=O)Nc3cccc(Cl)c3)ccc2n1C,33*,3,0,0,-2
COc1ccccc1-c1ccc([C@H]2[C@H](CO)N(C(C)=O)C23CN(C(C)=O)C3)cc1,0,-5,0,-2,0
Cc1ccccc1S(=O)(=O)N1CC[C@H]2[C@H](CO)Nc3ccc(-c4ccccc4F)cc3[C@H]21,-1,-11,0,-2,1
Cn1c(C(=O)c2ccccc2[N+](=O)[O-])nc2ccccc21,nt,-2,42,1,8.6*
C[C@H]1CCCCO[C@@H](CN(C)Cc2ccc(C(=O)O)cc2)[C@@H](C)CN([C@@H](C)CO)C(=O)c2cc(NC(=O)CCCN(C)C)ccc2O1,0,-8,0,-5,0
COC(=O)[C@]1(C)N[C@H](c2ccc(-c3cccc(Cl)c3)cc2)[C@@H]2C(=O)N(C)C(=O)[C@@H]21,0,3,0,0,3
SMILES,E-selectin induc,DENV2 CPE,FGF22 binding,ERAP1 inh,F508del corr
O=C(NC1CCCCC1)N[C@H]1C=C[C@@H](CC(=O)N2CCOCC2)O[C@@H]1CO,-1,108*,0,1,-2
CC(=O)N(C)C[C@@H]1Oc2cc(C#CC3CCCC3)ccc2S(=O)(=O)N([C@H](C)CO)C[C@@H]1C,2,0,0,-10,-4
CC(C)NC(=O)N(C)C[C@@H]1Oc2c(NC(=O)C3CCCCC3)cccc2C(=O)N([C@H](C)CO)C[C@H]1C,0,0,0,-1,-1
C[C@@H](NC(=O)C[C@@H]1C=C[C@H](NC(=O)C2CCC2)[C@H](CO)O1)c1ccccc1,0,-10,0,1,-3
C(=C\c1sc(Nc2ccccc2)n[n+]1-c1ccccc1)/c1ccccc1,0,52*,0,nt,-5
N#CCC(=O)N/N=C/c1ccccc1Cl,0,3,44*,0,-2
CCNC(=O)Nc1ccc2c(c1)C(=O)N(C)[C@H]1CC[C@@H](CC(=O)NCC3CC3)O[C@@H]1CO2,0,6,0,nt,0
C[C@@H]1CCCCO[C@H](CN(C)C(=O)Nc2ccc3c(c2)OCO3)[C@H](C)CN([C@H](C)CO)C(=O)c2cc(NC(=O)NC3CCCCC3)ccc2O1,0,41*,-1,nt,1
O=C(Cc1cccnc1)N1CC2(C1)[C@@H](c1ccccc1)[C@@H](CO)N2C(=O)C1CCOCC1,0,22*,0,-1,-1
CN1[C@@H]2CN(C(=O)C3CCOCC3)c3ccccc3[C@@H]2[C@@H]1CO,0,40*,0,0,3
COc1ccc(S(=O)(=O)N2CC[C@@H]3[C@@H](CO)Nc4ccc(C5=CCCCC5)cc4[C@@H]32)cc1,2,10,nt,-3,9.0*
COc1cc(CN2CC3(CCN(C(=O)CN4CCOCC4)CC3)c3c(n(C)c4cc(OC)ccc34)[C@H]2CO)cc(OC)c1,0,7,0,3,0
O=[N+]([O-])c1ccccc1S(=O)c1ccccc1[N+](=O)[O-],0,32*,0,9,-2
CNC(=S)NCC(O)c1ccc([N+](=O)[O-])cc1 (stereo not drawn),nt,8,44*,-4,1
Cc1noc(C)c1S(=O)(=O)Nc1ccc2c(c1)C(=O)N([C@@H](C)CO)C[C@@H](C)[C@@H](CN(C)S(=O)(=O)c1cccs1)OCCCC[C@@H](C)O2,nt,?,-1,nt,-3
Cc1ccccc1OCCCCN1CCCCC1,nt,34*,0,-1,2
O=C(N[C@@H]1CC[C@H](CCNS(=O)(=O)c2ccccc2)O[C@H]1CO)c1cccnc1,-1,-3,0,-2,0
COc1ccc(-c2nn(-c3ccccc3)cc2N)cc1,nt,-1,44*,-1,-3
C[C@H](CO)N1C[C@H](C)[C@H](CN(C)CC2CCCCC2)OCCCC[C@H](C)Oc2ccc(NC(=O)CCC(F)(F)F)cc2C1=O,3,-7,0,nt,-2
O=c1[nH][nH]c(-c2ccccc2)c1C=Nc1ccc(F)cc1F,nt,6,44*,-2,0

# Source: PubChem (Broad Institute)
